Screening data deposited in PubChem by Johns Hopkins Ion Channel Center.
In the library only some 3.7% were active in any assay of this set; here they are far more common.
KCNK3 block – human KCNK3 channel inhibition, primary screen | CHO-KCNK3 thallium flux, FluxOR fluorescence; stronger effect = lower value | 340,000 compounds, 0.84% hits | B-score at 10 µM | O14649;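 active = B-score under library mean minus 4 SD, starting fluorescence ratio at most library mean plus 5 SD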;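 also: more negative B-score means stronger inhibition of thallium flux through KCNK3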
Kir21 inh – Kir2.1 (mouse) channel inhibition; P35561; HEK293-Kir2.1, FluxOR thallium flux fluorescence; stronger effect = lower value; B-score at 10 µM; 310,000 compounds, 0.85% hits;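 active = fluorescence ratio B-score at or below minus 3 SD of library scores, with starting-brightness B-score within 2 SD, cut at about -4.2 in these data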;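 also: channel flux triggered by added potassium and thallium sulfate stimulus; B-score of peak minus minimum fluorescence over baseline after thallium stimulus; more negative B-score means stronger Kir2.1 block with less thallium influx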
KCNK9 inh – blocks the human KCNK9 two-pore domain potassium channel | Q9NPC2 | HEK293 KCNK9, FluxOR thallium flux fluorescence; stronger effect = lower value | B-score at 10 µM | 310,000 compounds, 1.2% hits;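 active = ratio B-score over 3 SD below the library mean, with starting fluorescence within 5 SD of its mean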;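 also: negative B-score means less thallium flux so channel inhibition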
Target sequence (Q9NPC2 whole entry, looked up, the tested form may be a part): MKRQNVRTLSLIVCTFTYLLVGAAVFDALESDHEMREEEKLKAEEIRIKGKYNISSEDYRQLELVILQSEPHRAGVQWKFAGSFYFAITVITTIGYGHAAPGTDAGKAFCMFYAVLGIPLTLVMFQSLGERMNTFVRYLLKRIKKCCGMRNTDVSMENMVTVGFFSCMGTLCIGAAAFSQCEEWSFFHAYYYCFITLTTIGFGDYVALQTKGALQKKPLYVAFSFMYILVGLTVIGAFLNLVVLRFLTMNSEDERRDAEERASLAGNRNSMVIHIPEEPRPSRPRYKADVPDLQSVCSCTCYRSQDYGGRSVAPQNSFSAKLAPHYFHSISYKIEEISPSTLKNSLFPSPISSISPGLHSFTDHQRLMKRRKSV
hERG protect – shields human hERG channel from block by proarrhythmic agents. 310,000 compounds, 0.51% hits. AID 1511. CHO-hERG, FluxOR thallium flux, dofetilide IC70 present. activation (rescue from dofetilide block), less the hit threshold, % at 10 µM. Q12809;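 active = activation above the mean of controls blocked by dofetilide plus 5 SD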;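 also: thallium influx through hERG after potassium depolarization seen as dye fluorescence rise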
KCNQ1 block – inhibitors of human KCNQ1 potassium channel; CHO-K1 KCNQ1, FluxOR thallium flux fluorescence; stronger effect = higher value; B-score at 10 µM; 310,000 compounds, 1.3% hits; AID 2642;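 active = compounds whose thallium flux B-score, printed positive for inhibition, exceeds three library SD while starting fluorescence stays within three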;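 also: channel opened by potassium depolarization with thallium stimulus after 20 min compound exposure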
KCNQ1 act – potentiators or activators of human KCNQ1 potassium channel | P51787 | CHO-K1 KCNQ1, thallium flux FluxOR fluorescence; stronger effect = higher value | B-score at 10 µM | 310,000 compounds, 0.35% hits | AID 2648;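 active = fluorescence ratio B-score, a plate-corrected score, at least three library SD, with initial intensity B-score within 5 SD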
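Material: CHO-K1 cells stably expressing KCNQ1. Medium: assay buffer for compound exposure, DMSO matched across wells. Reagent: K+/Tl+ depolarizing stimulus. Compound dosing: single-concentration screen. Times: 37 °C overnight plating, 90-min dark dye load, 20-min compound pretreatment. Technique: FluxOR Tl+ flux fluorescence.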
KCNK9 block conf – human KCNK9 inhibitor confirmation | shares compounds with KCNK9 inh | HEK293 KCNK9 cells, FluxOR thallium flux fluorescence | inhibition, % at 10 µM | 4,900 compounds, 43% hits | AID 492992;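 active = thallium signal inhibited by more than 5 SD of the compound-free buffer control wells, on both duplicate plates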;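 also: 0% = assay buffer control wells without compound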
Kir2-1 spec – mouse Kir2.1 off-target activity of KCNK9 modulators; shares compounds with KCNK9 inh; Kir2.1 cells, FluxOR thallium flux fluorescence; inhibition, % at 10 µM; 4,900 compounds, 4% hits;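 active = thallium signal drop more than 5 SD beyond the mean of the no-compound control wells, seen in both duplicate plates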;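 also: signal is fluorescence rise after thallium addition divided by baseline fluorescence; plate controls were assay buffer only for no effect and full block by chlorpromazine control for full effect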
KCNK9 uninduced – second check of KCNK9 modulator effects in non-induced HEK293 cells. FluxOR thallium flux. shares compounds with KCNK9 inh. inhibition, % at 10 µM. 4,900 compounds, 40% hits;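 active = thallium signal drop beyond 5 SD of the untreated control mean, on both duplicate plates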;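 also: plate controls were buffer only IC0 wells for no effect and SID17386958 at its maximal inhibitory level for full effect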
An asterisk follows results filed as active.

Results for C=CCn1c(C)c(C(C)=O)c(N2CCN(c3ccccc3)CC2)nc1=S ?
KCNK3 block: inactive; Kir21 inh: -0.26; KCNK9 inh: inactive; hERG protect: -8.3; KCNQ1 block: inactive; KCNQ1 act: inactive

How did COc1ccccc1C/C(N)=N/OC(=O)COc1ccccc1C do in these assays?
KCNK3 block: inactive; Kir21 inh: 0.39; KCNK9 inh: inactive; hERG protect: -8.7; KCNQ1 block: inactive; KCNQ1 act: inactive; KCNK9 block conf: inactive; Kir2-1 spec: inactive; KCNK9 uninduced: inactive

What do the screens show for `CCCn1c(=O)c(C(=O)Nc2cccc(C)n2)c(O)c2ccccc21`?
KCNK3 block: inactive; Kir21 inh: -0.42; KCNK9 inh: -10.1*; hERG protect: -7.0; KCNQ1 block: inactive; KCNQ1 act: inactive; KCNK9 block conf: inactive; Kir2-1 spec: inactive; KCNK9 uninduced: 29.0%*

What do the screens show for `CCN(C(=O)CCNC(=O)Cn1cnc2ccccc2c1=O)c1ccccc1F`?
KCNK3 block: inactive; Kir21 inh: 0.27; KCNK9 inh: inactive; hERG protect: -7.6; KCNQ1 block: inactive; KCNQ1 act: inactive

How did CN(Cc1ccc(Cl)s1)C(=O)CNC(=O)CNC(=O)c1ccc(Cl)cc1Cl do in these assays?
KCNK3 block: inactive

How did CC(C)n1nc(C(=O)Nc2nnc(SCc3c(Cl)cccc3Cl)s2)c2ccccc2c1=O do in these assays?
KCNK3 block: inactive; Kir21 inh: 0.05; KCNK9 inh: inactive; hERG protect: -14.6; KCNQ1 block: inactive; KCNQ1 act: inactive; KCNK9 block conf: inactive; Kir2-1 spec: inactive; KCNK9 uninduced: inactive

Results for CC(C)CNC(=O)N1c2ccccc2Sc2ccccc21 ?
KCNK3 block: inactive; Kir21 inh: -0.75; KCNK9 inh: inactive; hERG protect: -12.5; KCNQ1 block: inactive; KCNQ1 act: inactive; KCNK9 block conf: inactive; Kir2-1 spec: inactive; KCNK9 uninduced: inactive

What do the screens show for `COc1ccc2[nH]c(C(=O)N/N=C/c3ccccc3OC)cc2c1`?
KCNK3 block: inactive; Kir21 inh: 0.54; KCNK9 inh: inactive; hERG protect: -9.8; KCNQ1 block: inactive; KCNQ1 act: inactive

What do the screens show for `COC(=O)C1=C(C(=O)OC)[C@@H]2Nc3ccccc3[C@@]23C[C@@H](C(=O)OC)N(C(=O)c2ccco2)C3=N1`?
KCNK3 block: inactive; Kir21 inh: 0.54; KCNK9 inh: inactive; hERG protect: -5.6; KCNQ1 block: inactive; KCNQ1 act: inactive

How did c1ccc(CN(Cc2ccco2)C(c2ccncc2)c2nnnn2C2CCCC2)cc1 (stereo unspecified) do in these assays?
KCNK3 block: inactive; Kir21 inh: 0.55; KCNK9 inh: inactive; hERG protect: -4.5; KCNQ1 block: inactive; KCNQ1 act: inactive

What do the screens show for `COc1cccc(CN2CCN(C(=O)c3cc(-c4ccccn4)nc4ccc(Cl)cc34)CC2)c1`?
KCNK3 block: inactive; Kir21 inh: -1.52; KCNK9 inh: inactive; hERG protect: -30.3; KCNQ1 block: inactive; KCNQ1 act: inactive; KCNK9 block conf: inactive; Kir2-1 spec: inactive; KCNK9 uninduced: inactive

Results for CCOc1ccc(Br)cc1S(=O)(=O)Nc1cccc(S(=O)(=O)N(C)c2ccccc2)c1 ?
KCNK3 block: inactive; Kir21 inh: -2.42; KCNK9 inh: inactive; hERG protect: -2.3; KCNQ1 block: inactive; KCNQ1 act: inactive

What do the screens show for `CCSc1nc2sc3c(c2c(=O)[nH]1)CC(C)(CC)OC3` (stereo unspecified)?
KCNK3 block: inactive; Kir21 inh: -0.28; KCNK9 inh: inactive; hERG protect: -5.9; KCNQ1 block: inactive; KCNQ1 act: inactive

What do the screens show for `NC(N)=Nc1nc(-c2ccccc2)c2ccccc2n1`?
KCNK3 block: inactive; Kir21 inh: -3.39; KCNK9 inh: -9.61*; hERG protect: -20.8; KCNQ1 block: inactive; KCNQ1 act: inactive; KCNK9 block conf: 27.0%*; Kir2-1 spec: inactive; KCNK9 uninduced: inactive

What do the screens show for `S=C1NC[C@H](c2ccccc2)N1CCCCC1CCCCC1`?
KCNK3 block: inactive; Kir21 inh: 0.18; KCNK9 inh: inactive; hERG protect: -7.5; KCNQ1 block: inactive; KCNQ1 act: inactive

Results for CCN(C(=O)COC(=O)c1c(C)c(-c2ccccc2)nc2ccccc12)C1CCS(=O)(=O)C1 (stereo unspecified) ?
KCNK3 block: inactive; Kir21 inh: 0.11; KCNK9 inh: inactive; hERG protect: -12.5; KCNQ1 block: inactive; KCNQ1 act: inactive

Results for Cc1cccc(Nc2nc(-c3ccc4c(c3)OCCO4)cs2)c1 ?
KCNK3 block: inactive; Kir21 inh: -2.55; KCNK9 inh: inactive; hERG protect: -5.7; KCNQ1 block: inactive; KCNQ1 act: inactive; KCNK9 block conf: inactive; Kir2-1 spec: inactive; KCNK9 uninduced: inactive

How did COc1ccccc1NC(=O)Nc1nn(C)c2cccc(OC)c12 do in these assays?
KCNK3 block: inactive; Kir21 inh: -0.3; KCNK9 inh: -10.6*; hERG protect: -10.7; KCNQ1 block: inactive; KCNQ1 act: inactive; KCNK9 block conf: 48.5%*; Kir2-1 spec: inactive; KCNK9 uninduced: 27.0%*

What do the screens show for `COc1ccc(NC2CCCN(C(=O)c3ccc(OC)o3)C2)cc1` (stereo unspecified)?
KCNK3 block: inactive; Kir21 inh: -0.17; KCNK9 inh: inactive; hERG protect: -10.5; KCNQ1 block: inactive; KCNQ1 act: inactive; KCNK9 block conf: inactive; Kir2-1 spec: inactive; KCNK9 uninduced: inactive

How did O=C(NCc1cccnc1)c1ccc(Br)s1 do in these assays?
KCNK3 block: inactive; Kir21 inh: -0.74; KCNK9 inh: inactive; hERG protect: -4.9; KCNQ1 block: inactive; KCNQ1 act: inactive

Results for CC1CCCCN1CCCNC(=O)CCCN1C(=O)c2cccnc2Sc2ccccc21 (stereo unspecified) ?
KCNK3 block: inactive; Kir21 inh: 0.17; KCNK9 inh: inactive; hERG protect: -6.0; KCNQ1 block: inactive; KCNQ1 act: inactive

How did CCOc1ccc(CCNC(=O)CSc2nnnn2C)cc1OCC do in these assays?
KCNK3 block: inactive; Kir21 inh: 0.36; KCNK9 inh: -13.4*; hERG protect: -8.0; KCNQ1 block: inactive; KCNQ1 act: inactive; KCNK9 block conf: inactive; Kir2-1 spec: inactive; KCNK9 uninduced: inactive
